Experimental data reported in ChEMBL document CHEMBL4402562, “Discovery of Novel Peptidomimetic Boronate ClpP Inhibitors with Noncanonical Enzyme Mechanism as Potent Virulence Blockers in Vitro and in Vivo” (J Med Chem, 2020).
Active and inactive are the calls of the source. No cut-off for these calls is given here.

Tests used:
[1] = molecular target: T1, ATP-dependent Clp protease proteolytic subunit (Staphylococcus aureus (strain NCTC 8325)) (UniProt Q2G036); test: (§1) Inhibition of N-terminal His6-sumo-tagged full length Staphylococcus aureus ClpP expressed in Escherichia coli BL2 (DE3) pre-incubated for 10 mins before Suc-LY-AMC addition and measured after 1 hr by fluorescence based assay
T1 sequence (whole entry): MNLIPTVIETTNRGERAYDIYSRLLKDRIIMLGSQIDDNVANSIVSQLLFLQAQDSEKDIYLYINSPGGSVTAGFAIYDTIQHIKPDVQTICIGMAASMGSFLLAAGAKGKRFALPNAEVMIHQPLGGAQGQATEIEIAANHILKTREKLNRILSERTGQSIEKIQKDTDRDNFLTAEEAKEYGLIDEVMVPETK
In short: (§2)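 SaClpP (1 μM monomer) in 100 mM Hepes pH 7.0, 100 mM NaCl. Preincubated 10 min at RT with inhibitor, two-fold dilutions over 8 steps from 100 μM. Suc-LY-AMC at 200 μM, 380/440 nm recorded for 1 h at 37 °C, slopes normalized to DMSO. For kinact/Ki, inhibitor premixed with substrate and reaction started by enzyme, fitted by least squares. Thrice, triplicate wells.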

[2] = molecular target: T2, ATP-dependent Clp protease proteolytic subunit (Staphylococcus aureus (strain NCTC 8325), UniProt Q2G036); test: as §1; in short: as §2
T2 sequence (Q2G036 whole entry): T1 sequence (whole entry)

[3] = molecular target: T1, ATP-dependent Clp protease proteolytic subunit (Staphylococcus aureus (strain NCTC 8325)); test: Inhibition of N-terminal His6-sumo-tagged full length Staphylococcus aureus ClpP expressed in Escherichia coli […] (DE3) assessed as Kinact/Ki ratio […] and measured after 1 hr by fluorescence based assay
[4] = molecular target: T2, ATP-dependent Clp protease proteolytic subunit; test: Inhibition of ClpP in methicillin-resistant Staphylococcus aureus ATCC 33591 assessed as reduction in bacteria-induced hemolysis of sheep erythrocytes by measuring hemoglobin release incubated for 15 mins
[5] = Induction of hemolysis in sheep erythrocytes by measuring hemoglobin release incubated for 15 mins; type: cell-based, Ovis aries, Erythrocyte
In short: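 Serially diluted compound mixed directly with 2% sheep erythrocytes in 10 mM Tris pH 7.4, 0.9% NaCl. Buffer served as negative and water as positive control. After 1,500 rpm, 15 min spin, released hemoglobin read at 545 nm. Three experiments, triplicate tubes.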

[6] = Cytotoxicity in human HeLa cells assessed as reduction in cell viability incubated for 24 hrs by MTT assay; type: cell-based
In short: (§3)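 MTT assay. HeLa (3×10^3 cells) or HepG2 (4×10^3 cells) seeded in DMEM and grown 24 h, then given compound for a further 24 h. Absorbance read at 570 nm against DMSO wells. GI50 from dose-response fit; three experiments, triplicate wells.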

[7] = Cytotoxicity in human HepG2 cells assessed as reduction in cell viability incubated for 24 hrs by MTT assay; type: cell-based; in short: as §3
[8] = molecular target: T1, ATP-dependent Clp protease proteolytic subunit (Staphylococcus aureus (strain NCTC 8325)); test: Binding affinity to N-terminal His6-sumo-tagged full length Staphylococcus aureus ClpP expressed in Escherichia coli […] assessed as change in melting temperature at 100 uM by differential scanning calorimetry analysis
In short: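 DSC: SaClpP at 0.5 mg/mL (25 μM) incubated at RT with 100 μM inhibitor in assay buffer. Scanned at 1 °C/min over 30–90 °C, with a buffer-buffer scan subtracted. Tm taken as the thermogram peak maximum. Run once, single sample.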

[9] = molecular target: T1, ATP-dependent Clp protease proteolytic subunit (Staphylococcus aureus (strain NCTC 8325)); test: as §1, with “[…] assessed as enzyme activity recovery level at 20-fold molar excess” for “(DE3)”, “hr followed by dialysis up to 72 hrs” for “hr”, “assay relative to control” for “assay”; design: scale not given: the % may be the effect or the level left
In short: (§4)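 ClpP (1 μM, 100 mM Hepes pH 7.0, 100 mM NaCl) incubated 1 h at RT with 20-fold molar excess inhibitor or DMSO. Dialyzed at 4 °C, buffer changed after 6 h and then every 24 h. Aliquots assayed for peptidase activity with Suc-LY-AMC. Thrice, single sample.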

[10] = Inhibition of human ClpP (57 to 277 residues) expressed in Escherichia coli […] pre-incubated for 10 mins before Ac-WLA-AMC addition and measured after 1 hr by fluorescence based assay relative to control
In short: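 hClpP (3.5 μM monomer) in 25 mM Tris-HCl pH 8.0, 100 mM KCl. Preincubated 10 min at RT with inhibitor, two-fold dilutions over 8 steps from 100 μM. Then 100 μM Ac-WLA-AMC, 380/440 nm for 1 h at 37 °C, slopes normalized to DMSO. Thrice, triplicate wells.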

[11] = Inhibition of Pseudomonas aeruginosa ClpP1 expressed in Escherichia coli […] pre-incubated for 10 mins before Suc-LY- AMC addition and measured after 1 hr by fluorescence based assay relative to control
In short: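 PaClpP1 (0.5 μM monomer) in 25 mM Tris-Cl pH 7.5, 150 mM NaCl. Preincubated 10 min at RT with inhibitor, two-fold dilutions over 8 steps from 50 μM. Then 50 μM Suc-LY-AMC, 380/440 nm for 1 h at 37 °C, slopes normalized to DMSO. Thrice, triplicate wells.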

[12] = molecular target: 20S proteasome (Homo sapiens) (UniProt P49721+P20618+P28074+P28062+P28065+P28072+P25786+P25787+P25788+P25789+P28066+P60900+O14818+Q8TAA3+P40306+A5LHX3+P49720+P28070+Q99436); test: Inhibition of 20S proteasome (unknown origin) pre-incubated before Suc-LLVY-AM addition and measured after 1 hr by fluorescence based assay; type: protein-complex assay
[13] = Inhibition of AlgW (unknown origin) up to 100 uM pre-incubated for 10 mins before Abz-T-V-A-W-pNA addition and measured after 1 hr by fluorescence based assay
[14] = molecular target: Coagulation factor X (Homo sapiens) (UniProt P00742); test: Inhibition of human F10a up to 100 uM pre-incubated for 10 mins before Pefachrome Fxa addition and measured after […] based assay
Sequence of Coagulation factor X (Homo sapiens) (P00742 41-179 limits assumed): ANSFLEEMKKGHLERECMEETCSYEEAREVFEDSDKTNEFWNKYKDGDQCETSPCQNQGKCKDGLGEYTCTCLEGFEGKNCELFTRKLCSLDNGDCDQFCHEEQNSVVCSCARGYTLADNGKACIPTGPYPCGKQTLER
Sequence of Coagulation factor X (Homo sapiens) (P00742 235-488 limits assumed): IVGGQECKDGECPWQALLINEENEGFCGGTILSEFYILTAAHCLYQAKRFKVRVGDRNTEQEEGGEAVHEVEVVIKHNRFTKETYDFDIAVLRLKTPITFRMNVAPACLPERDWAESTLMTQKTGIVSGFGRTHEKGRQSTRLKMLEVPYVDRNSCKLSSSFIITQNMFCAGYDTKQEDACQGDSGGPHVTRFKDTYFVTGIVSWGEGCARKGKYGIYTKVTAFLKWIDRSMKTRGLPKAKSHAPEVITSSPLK

[15] = test system: Staphylococcus aureus; test: Inhibition of Staphylococcus aureus ClpXP expressed in Escherichia coli […] at 1 to 100 uM using FITC-casein substrate in presence of ATP-regenerating system incubated for 50 mins by fluorescence based assay
In short: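 3.6 μM SaClpP with 3 μM SaClpX in 25 mM Hepes pH 7.5, 20 mM MgCl2, 30 mM KCl, 0.03% Tween 20, 10% glycerol, 2 mM DTT. ATP regeneration: 4 mM ATP, 20 U/mL creatine kinase, 16 mM creatine phosphate. FITC-casein 0.048 mg/mL, 494/521 nm for 50 min; slope 300–1200 s vs DMSO. Thrice, triplicate wells.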

[16] = molecular target: T1, ATP-dependent Clp protease proteolytic subunit (Staphylococcus aureus (strain NCTC 8325)); test: as §1, with “[…] at 20-fold molar excess” for “(DE3)”, “hr followed by dialysis for 72 hrs” for “hr”, “assay relative to control” for “assay”; in short: as §4
[17] = test system: Staphylococcus aureus; test: Growth inhibition of methicillin-resistant Staphylococcus aureus ATCC 33591 up to 64 uM incubated for 18 hrs by broth microdilution method; type: functional, organism-based
In short: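 MRSA ATCC 33591 at ~5×10⁵ CFU/mL in MHB with graded compound concentrations vs DMSO; OD600 growth curves over 18 h; three experiments, triplicate wells. MIC by CLSI broth microdilution in CAMHB, 0.5-256 µg/mL, 18 h at 37 °C, lowest concentration with no visible growth.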

[18] = test system: Staphylococcus aureus; test: (§5) Antivirulence activity against methicillin-resistant Staphylococcus aureus ATCC 33591 infected in BALB/c mouse model of skin abscess assessed as reduction in skin inflammation at 3 mg/kg injected into shaved area of skin once daily for 4 days measured after 12 hrs post last dose by hematoxylin and eosin staining based optical microscopy; type: functional, organism-based
In short: (§6)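 Same MRSA ATCC 33591 skin-abscess model in female BALB/c mice (n=5/group), 40 µL compound at 1.5 or 3 mg/kg injected into the infected shaved skin once daily for 4 days. On day 4 infected skin and heart, liver, spleen, lung, kidney fixed in 4% paraformaldehyde, embedded, sectioned, H&E stained and examined by microscopy; PBS-treated uninfected and vehicle controls.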

[19] = test system: Staphylococcus aureus; test: as §5, with “preservation of” for “reduction in”, “integrity” for “inflammation”; type: functional, organism-based; in short: as §6
[20] = test system: Staphylococcus aureus; test: as §5, with “severe alveolar destruction” for “skin inflammation”; type: functional, organism-based; in short: as §6
[21] = test system: Staphylococcus aureus; test: as §5, with “interstitium thickening” for “skin inflammation”; type: functional, organism-based; in short: as §6
[22] = test system: Staphylococcus aureus; test: as §5, with “heart histopathological changes” for “skin inflammation”; type: functional, organism-based; in short: as §6
[23] = test system: Staphylococcus aureus; test: as §5, with “liver histopathological changes” for “skin inflammation”; type: functional, organism-based; in short: as §6
[24] = test system: Staphylococcus aureus; test: as §5, with “kidney histopathological changes” for “skin inflammation”; type: functional, organism-based; in short: as §6
[25] = test system: Staphylococcus aureus; test: as §5, with “spleen histopathological changes” for “skin inflammation”; type: functional, organism-based; in short: as §6

| SMILES | inhibition [1] | IC50 [2] | Ratio [3] | EC50 [4] | HC50 at 0.25 h [5] | GI50 at 24 h [6] | GI50 at 24 h [7] | ΔTm [8] | Activity [9] | other results |
| --- | --- | --- | --- | --- | --- | --- | --- | --- | --- | --- |
| CC(C)Cc1ccc(C(C)C(=O)N[C@@H](Cc2ccc(O)cc2)C(=O)N[C@@H](CC(C)C)B(O)O)cc1 (some centres undefined) | Dose-dependent effect | 1400 nM | 7.2 ×10² /s.M | 9.6 µM | > 500 µM | 83 µM | 117 µM | 29.5 to 42.2 °C | 100% | IC50 [10]: 3 to 25 µM; IC50 [11]: 3 to 25 µM; inhibition [12]: Active; inhibition [13]: inactive; inhibition [14]: inactive |
| CC(C)C[C@H](NC(=O)[C@H](Cc1ccccc1)NC(=O)c1cnccn1)B(O)O [BORTEZOMIB] | Dose-dependent effect | 5300 nM | 2.2 ×10² /s.M | 23.5 µM | > 500 µM | 168 µM | 101 µM | 29.5 to 42.2 °C | 100% | inhibition [15]: inactive |
| COC(=O)c1ccc(OC(=O)CCc2cc(OC)c(OC)c(OC)c2)cc1 | – | – | – | – | – | – | – | – | – | Activity [8]: inactive; inhibition [16]: Active |
| CC(C)Cc1ccc(C(C)C(=O)N[C@@H](Cc2c[nH]c3ccccc23)C(=O)N[C@@H](CC(C)C)B(O)O)cc1 (some centres undefined) | Dose-dependent effect | 1900 nM | 8 ×10² /s.M | 2.6 µM | > 500 µM | 71.2 µM | 54.8 µM | 29.5 to 42.2 °C | 100% | growth inhibition (GI) [17]: inactive |
| COc1ccc(C(=O)N[C@@H](Cc2ccccc2)C(=O)N[C@@H](CC(C)C)B(O)O)c(C)c1 | Dose-dependent effect | 1500 nM | 9.1 ×10² /s.M | 14.8 µM | > 500 µM | > 200 µM | > 200 µM | 29.5 to 42.2 °C | 100% | – |
| CC(C)C[C@H](NC(=O)CNC(=O)c1cc(Cl)ccc1Cl)B(O)O [IXAZOMIB] | Dose-dependent effect | 5300 to 5700 nM | 2.4 ×10² /s.M | 3.6 µM | 408 µM | 182 µM | > 200 µM | – | – | – |
| CN[C@H](CC(C)C)C(=O)N[C@H]1C(=O)N[C@@H](CC(N)=O)C(=O)N[C@H]2C(=O)N[C@H]3C(=O)N[C@H](C(=O)N[C@H](C(=O)O)c4cc(O)cc(O)c4-c4cc3ccc4O)[C@H](O)c3ccc(c(Cl)c3)Oc3cc2cc(c3O[C@@H]2O[C@H](CO)[C@@H](O)[C@H](O)[C@H]2O[C@H]2C[C@](C)(N)[C@H](O)[C@H](C)O2)Oc2ccc(cc2Cl)[C@H]1O | – | – | – | – | – | – | – | – | – | Activity [18]: Active; Activity [19]: Active; Activity [20]: Active; Activity [21]: Active; Activity [22]: Active; Activity [23]: Active; Activity [24]: Active; Activity [25]: Active |
| COc1ccc(C(=O)N[C@@H](Cc2ccccc2)C(=O)N[C@@H](CC(C)C)B(O)O)cc1 | Dose-dependent effect | 1900 nM | 6.7 ×10² /s.M | 3.3 µM | > 500 µM | 196 µM | > 200 µM | 29.5 to 42.2 °C | 100% | IC50 [10]: 3 to 25 µM; IC50 [11]: 3 to 25 µM; inhibition [12]: Active; inhibition [13]: inactive; inhibition [14]: inactive |
